# High-throughput results from PubChem.
# Only some compounds are listed: those with a hit (about 3.1% of all), similar ones and a draw of the others.
# DENV2 CPE: inhibitors of DENV2 cytopathic effect, primary screen, cell-based, plate reader, single concentration | DENV2-infected cells, cytopathic effect rescue | hit rate 1.7% among 350,000 | CPE inhibition, % at 9.99 µM; in the data active means CPE inhibition above about 20%, passing the limit was not always enough; inconclusive means no clear call, values can overlap the other calls; tested in BHK-21 cells;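 further: 0% = median of neutral control wells and 100% = median of positive control wells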
# Cneo AK release: Cryptococcus neoformans cell lysis inducers, primary screen, AK release luminescence, single concentration. hit rate 0.2% among 360,000. lysis activity, % at 15 µM. AID 651654, 2012. C. neoformans lysis, adenylate kinase release luminescence, 4 h; normalised: neutral wells 0, clomiphene wells 100;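 active means mean lysis activity across replicates of at least 80%, whatever share of replicates individually reach that level; inactive means mean lysis activity below 80%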
#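 Assay system: Cryptococcus neoformans yeast cells / Dosing: single-point compound dose / Timing: 4 h at 37 °C static, read 1 h later / Measured by: luminescence of released adenylate kinase using an AK detection reagent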
# rRNA inh HTS: reduced GFP signal of wild-type E. coli, primary screen, bacterial rRNA inhibitor project, GFP/RFP fluorescence, OD600, single point; GFP signal change (wild-type ribosome), % (test concentration not listed); hit rate 1.6% among 350,000; E. coli WT GFP vs humanized-ribosome RFP mutants, 24 h; stronger effect = lower value; DMSO median 0, no signal -100;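 active means significant combined selectivity score with lowered wild-type GFP, culture density cut under 30%, mutant RFP and density less affected; inactive means any of these conditions unmet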
# miR-122 sensor: miR-122 Renilla sensor signal increase in Huh7, primary screen, miR-122 inhibitor project, cell-based, single point, plate reader; Huh7 miR-122 Renilla luciferase sensor, 48 h; neutral wells = 0, positive control = 100; activation (reporter increase), % at 12.5 µM; hit rate 0.3% among 340,000;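 active means mean replicate activation score at least 90 and every replicate individually at or above 90; inconclusive means only one of the two criteria met; inactive means neither criterion met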;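 further: higher luciferase means less miR-122 activity so hits act as miR-122 inhibitors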
# E-selectin induc: E-selectin induction in HUVECs, primary screen, imaging, HUVEC, immunofluorescence imaging, single point | normalized: neutral wells 0, TNF-alpha wells 100 | hit rate 0.37% among 260,000 | P16581 | activation, % at 7.58 µM;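 active means mean E-selectin-positive cell signal at least 10% of the positive control, reached in at least 60% of replicates, without over 20% cell loss; inconclusive means no rule given, readout overlaps actives, possibly toxicity-flagged; inactive means the rest, including those meeting only one limit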
# Target sequence (P16581 whole entry, looked up): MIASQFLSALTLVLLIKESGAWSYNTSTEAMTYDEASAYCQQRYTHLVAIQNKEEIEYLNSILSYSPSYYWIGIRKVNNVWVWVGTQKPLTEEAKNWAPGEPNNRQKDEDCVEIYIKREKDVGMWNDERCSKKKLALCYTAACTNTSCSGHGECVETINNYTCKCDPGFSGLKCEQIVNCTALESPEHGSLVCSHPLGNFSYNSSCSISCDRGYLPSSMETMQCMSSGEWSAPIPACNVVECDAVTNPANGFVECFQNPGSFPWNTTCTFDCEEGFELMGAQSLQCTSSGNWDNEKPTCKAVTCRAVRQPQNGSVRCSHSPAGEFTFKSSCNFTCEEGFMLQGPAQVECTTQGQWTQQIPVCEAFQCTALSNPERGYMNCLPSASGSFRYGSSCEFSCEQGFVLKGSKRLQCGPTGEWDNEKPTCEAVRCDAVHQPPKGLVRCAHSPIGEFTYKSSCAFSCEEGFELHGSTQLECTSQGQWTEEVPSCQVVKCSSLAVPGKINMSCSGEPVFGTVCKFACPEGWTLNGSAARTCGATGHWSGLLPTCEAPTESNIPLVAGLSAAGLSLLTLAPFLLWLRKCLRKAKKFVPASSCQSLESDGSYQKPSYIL
#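 assay system = HUVEC, human umbilical vein endothelial cells | input = 3,000 HUVEC seeded per well | medium = EGM-2 growth medium on 0.1% gelatin-coated wells | dosing = one compound dose added by pin transfer | signal = immunofluorescence imaging | read-out basis = % PE-positive cells | control set = TNF-alpha, DMSO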
# Starred values were filed as active, the others as inactive; ? = inconclusive; . = not tested or not shown; ! = repeats disagree; [ ] = remark or other dose.
SMILES,DENV2 CPE,Cneo AK release,rRNA inh HTS,miR-122 sensor,E-selectin induc
COc1ccc(C(=O)NC(=S)Nc2ccc(CN3CCCCC3)cc2)cc1Cl,2,.,-20*,.,0
CCCNC(=O)N1CC2(CN(Cc3ccc(OC)cc3)C2)c2c(n(C)c3cc(OC)ccc23)[C@H]1CO,-3,.,-5,.,0
COCC(=O)N(C)C[C@@H]1Oc2ncc(C#CC3(O)CCCC3)cc2C(=O)N([C@@H](C)CO)C[C@H]1C,41*,-4,7,14[16.7 µM],-1
COc1ccc(-c2cnc3c(c2)C(=O)N([C@@H](C)CO)C[C@@H](C)[C@H](CN(C)S(=O)(=O)c2ccc(OC)cc2)O3)cc1,.,.,0,0[16.7 µM],1
O=S(=O)(c1ccccc1F)N1CC[C@@H]2[C@H]1c1cc(-c3ccc(F)cc3)ccc1N[C@@H]2CO,?,-1,-10,-8[16.7 µM],-1
C[C@@H]1CN([C@@H](C)CO)C(=O)c2cc(NC(=O)Nc3ccc(F)cc3)ccc2O[C@@H]1CN(C)CC1CCCCC1,5,57,2,13[16.7 µM],1
Cc1cccc(NC(=O)c2cccc(S(=O)(=O)N(C)C3CCCCC3)c2)n1,21*,-1,-24,2,0
COCCNc1nc(NCc2cccs2)nc2ccsc12,-3,-1,1,-7,0
O=C(NC(=S)NCC1COc2ccccc2O1)c1ccccc1 (stereo not drawn),.,161*,.,3,.
COc1ccc(S(=O)(=O)N(C)C[C@@H]2OCCCC[C@H](C)Oc3ccc(NC(=O)Nc4cccc5ccccc45)cc3C(=O)N([C@H](C)CO)C[C@H]2C)cc1,2,3,1,4[16.7 µM],34*
C[C@@H]1CN([C@H](C)CO)C(=O)Cc2cc(NC(=O)Cc3ccccc3)ccc2O[C@@H]1CN(C)Cc1ccc(Cl)c(Cl)c1,88*,1,-6,2[16.7 µM],1
COCC(=O)N1C[C@@H](C)[C@H](OC)CN(C)C(=O)c2ccc(NC(=O)c3ccc(OC)cc3)cc2OC[C@H]1C,.,.,1,.,0
CCNC(=O)C[C@H]1CC[C@H]2[C@@H](COC[C@H](O)CN2C(=O)CC)O1,-4,2,2,-6[16.7 µM],0
C[C@H]1CN([C@@H](C)CO)C(=O)Cc2cc(NC(=O)c3ccncc3)ccc2O[C@@H]1CN(C)S(=O)(=O)c1cccs1,-3,-2,-3,0[16.7 µM],.
O=C(c1cc(Cl)nc2ccccc12)N(Cc1nnc(-c2ccccc2Cl)o1)C1CC1,-1,0,-31,5,0
CCC(c1ccccc1)C(CC)c1cc(O)c(O)c(O)c1 (stereo not drawn),10,0,-26*,-3,1
COc1cccc(CN(C)S(=O)(=O)c2cccs2)c1,25*,-5,-3,.,0
CO[C@H]1CN(C)C(=O)c2cc(NC(=O)CC(F)(F)F)ccc2OC[C@@H](C)N(C(=O)C2CC2)C[C@H]1C,38*,.,1,.,0
CC1=C(C(=O)OCc2ccccc2)C(c2ccccc2)NC(=O)N1 (stereo not drawn),?,80*,-5,-2,.
COC(=O)/C(C#N)=C/c1ccc(-c2ccc(S(N)(=O)=O)cc2)o1,8,-3,-27*,-7,0
COc1ccccc1N1CCN(C(=O)C(=O)c2cccc([N+](=O)[O-])c2)CC1,-12,.,-5,.,0
CCN(CC)CC(C)(C)C(=O)/C=C/c1ccc(/C=C/C(=O)C(C)(C)CN(CC)CC)cc1,-9,.,-14*,.,0
CC12CCC(=O)N1C(C(=O)Nc1ccc(S(=O)(=O)N3CCCCC3)cc1)CS2 (stereo not drawn),32*,.,3,1,1
COCCCNc1oc(-c2ccccc2OC)nc1C#N,.,-2,.,5,.
NC(=O)CC(NC(=O)Cc1ccc(Cl)cc1)c1ccc(NC2CCN(Cc3ccccc3)CC2)c([N+](=O)[O-])c1 (stereo not drawn),61*,-3,-9,.,1
SMILES,DENV2 CPE,Cneo AK release,rRNA inh HTS,miR-122 sensor,E-selectin induc
CC(C)NC(=O)N[C@H]1CC[C@@H](CCNC(=O)C2CCCC2)O[C@H]1CO,-1,.,4,.,0
O=C1C(Cl)=C(Nc2ccccc2)C(=O)c2ccccc21,-1,0,8,-32,9
CCC(=O)N1CC2(C1)CN(CC1CCCCC1)[C@@H](CO)c1c2c2ccc(OC)cc2n1C,16,.,1,.,2
Cc1cc(/C=C(/C#N)c2cccc(F)c2)c(C)n1-c1cccnc1,-1,2,-35*,.,.
COc1ccc(NS(=O)(=O)c2cc([N+](=O)[O-])ccc2N/N=C/c2c(C)[nH]c3ccccc23)cc1,5,4,15,-6,0
C[C@H](CO)N1C[C@H](C)[C@H](CN(C)C(=O)Nc2ccc(F)cc2)Oc2c(NC(=O)c3nc4ccccc4s3)cccc2C1=O,31*,-2,-6,-2[16.7 µM],0
CC(=O)N(C)C[C@@H]1Oc2ncc(C#Cc3ccc(F)cc3)cc2C(=O)N([C@@H](C)CO)C[C@@H]1C,-4,-5,10,10[16.7 µM],0
CN1C(=O)c2cc(NS(=O)(=O)c3cccc(F)c3)ccc2OC[C@@H]2O[C@@H](CC(=O)O)CC[C@H]21,-5,97*,0,-6[16.7 µM],0
O=C(O)c1ccc(CSc2nnc(-c3ccco3)n2-c2ccccc2)cc1,1,.,-34*,.,.
COc1ccc(S(=O)(=O)Nc2ccc3c(c2)C(=O)N([C@@H](C)CO)C[C@H](C)[C@H](CN(C)S(=O)(=O)c2ccc(F)cc2)O3)cc1,31*!,59,0,-2[16.7 µM],0
CO[C@@H]1CN(C)C(=O)c2ccc(NC(=O)Nc3c(C)noc3C)cc2OC[C@H](C)N(C)C[C@@H]1C,-8,0,3,4[16.7 µM],0
COc1ccc(CN(C(=O)c2ccc(-c3ccccc3)[nH]2)C(C(=O)NCC2CCCO2)c2ccc(C)o2)cc1 (stereo not drawn),.,0,.,230*,.
CCOCC(=O)Nc1c(C(=O)N2CCN(c3ncccn3)CC2)oc2ccccc12,4,-1,-2,125*,.
C[C@H](CO)N1C[C@H](C)[C@H](CN(C)Cc2ccccc2)Oc2ccc(NC(=O)Cc3cn(C)c4ccccc34)cc2CC1=O,12,-1,5,-5[16.7 µM],0
N#Cc1ccc(CSC2=NCCN2)cc1,-7,.,14,.,.
